{"data": "Measurements of several laboratories", "PIK3CA M1043I": "Phosphatidylinositol 4,5-bisphosphate 3-kinase catalytic subunit alpha isoform (PIK3CA, Homo sapiens, UniProt P42336, M1043I)", "PIK3CA E542K": "Phosphatidylinositol 4,5-bisphosphate 3-kinase catalytic subunit alpha isoform (PIK3CA, Homo sapiens, UniProt P42336, E542K)", "PIK3CA H1047Y": "Phosphatidylinositol 4,5-bisphosphate 3-kinase catalytic subunit alpha isoform (PIK3CA, Homo sapiens, UniProt P42336, H1047Y)", "PIK3CA E545A": "Phosphatidylinositol 4,5-bisphosphate 3-kinase catalytic subunit alpha isoform (PIK3CA, Homo sapiens, UniProt P42336, E545A)", "PIK3CA C420R": "Phosphatidylinositol 4,5-bisphosphate 3-kinase catalytic subunit alpha isoform (PIK3CA, Homo sapiens, UniProt P42336, C420R)", "PIK3CA H1047L": "Phosphatidylinositol 4,5-bisphosphate 3-kinase catalytic subunit alpha isoform (PIK3CA, Homo sapiens, UniProt P42336, H1047L)", "PIK3CA Q546K": "Phosphatidylinositol 4,5-bisphosphate 3-kinase catalytic subunit alpha isoform (PIK3CA, Homo sapiens, UniProt P42336, Q546K)", "PIK3CA E545K": "Phosphatidylinositol 4,5-bisphosphate 3-kinase catalytic subunit alpha isoform (PIK3CA, Homo sapiens, UniProt P42336, E545K)", "note": "Lines come from different studies, so protocols differ."}
{"Structure (SMILES)": "Cc1c(C(=O)O)cc(-c2ccc(C3CCNCC3)cc2)c2ccc(-c3ccc(C(F)(F)F)cc3)cc12", "target": "PIK3CA M1043I", "assay": "cell-free assay, competition with immobilised ligand", "conditions": "1 µM", "remaining binding": "100%"}
{"Structure (SMILES)": "COc1cnc(Nc2cccc(S(N)(=O)=O)c2)nc1N1CCN(c2ccccc2)C(=O)C1", "target": "PIK3CA E542K", "assay": "binding, competition with immobilised ligand", "conditions": "1 µM", "remaining binding": "91%"}
{"Structure (SMILES)": "Nc1ncc2c(n1)-c1c([nH]c3ccc(C#CC4CC4)cc13)CCCC2", "target": "PIK3CA H1047Y", "assay": "binding, competition with immobilised ligand", "conditions": "1 µM", "remaining binding": "75%"}
{"Structure (SMILES)": "Cc1c[nH]c2nccc(Oc3c(F)cc(Nc4cc(Cl)nc(N)n4)cc3F)c12", "target": "PIK3CA E545A", "assay": "cell-free assay, competition with immobilised ligand", "conditions": "0.1 µM", "remaining binding": "88%"}
{"Structure (SMILES)": "c1cnn2ncc(-c3ccnc(N4CCC45COC5)n3)c2c1", "target": "PIK3CA C420R", "assay": "binding", "conditions": "1 µM", "remaining binding": "71%"}
{"Structure (SMILES)": "COc1ncc2cc3ccccc3nc2c1C#N", "target": "PIK3CA C420R", "assay": "cell-free assay, competition with immobilised ligand", "conditions": "5 µM", "remaining binding": "78%"}
{"Structure (SMILES)": "C=CC(=O)N1CCC(C(=O)NCC(=O)N2CCN(c3nc(-c4cnc(N)nc4C(F)F)nc(N4CCOCC4)n3)CC2)CC1", "target": "PIK3CA C420R", "assay": "binding, competition with immobilised ligand", "conditions": "1 µM", "remaining binding": "0.6%"}
{"Structure (SMILES)": "O=C(c1ccc(Nc2ncc(Cl)c(-c3ccc(Cl)s3)n2)cc1)N1CCC(N2CCCC2)CC1", "target": "PIK3CA C420R", "assay": "binding, competition with immobilised ligand", "conditions": "1 µM", "remaining binding": "100%"}
{"Structure (SMILES)": "c1cncc(-c2cccc(Nc3nccc(NC4CCCCC4)n3)c2)c1", "target": "PIK3CA H1047L", "assay": "binding, competition with immobilised ligand", "conditions": "10 µM", "remaining binding": "100%"}
{"Structure (SMILES)": "CN(C)c1nccc(-c2cnn3ncccc23)n1", "target": "Phosphatidylinositol 4,5-bisphosphate 3-kinase catalytic subunit alpha isoform (PIK3CA, Homo sapiens, UniProt P42336, I800L)", "assay": "binding", "conditions": "1 µM", "remaining binding": "96%"}
{"Structure (SMILES)": "Cc1nc(Cc2cccc(C(F)(F)F)c2)sc1-c1ccc(C(N)=O)nc1", "target": "PIK3CA E545A", "assay": "cell-free assay, competition with immobilised ligand", "conditions": "1 µM", "remaining binding": "100%"}
{"Structure (SMILES)": "C[C@H]1CCN(c2nccc(-c3cnn4ncccc34)n2)C1", "target": "PIK3CA Q546K", "assay": "binding", "conditions": "1 µM", "remaining binding": "85%"}
{"Structure (SMILES)": "CCOCCn1cc(C(=O)Nc2ccc(-n3nc(-c4cccnc4)cc3C(F)(F)F)cn2)ccc1=O", "target": "PIK3CA E545K", "assay": "cell-free assay, competition with immobilised ligand", "conditions": "1 µM", "remaining binding": "96%"}
{"Structure (SMILES)": "Cc1cnn2ncc(-c3ccnc(N(C)C)n3)c2c1", "target": "PIK3CA E545A", "assay": "binding", "conditions": "1 µM", "remaining binding": "100%"}
{"Structure (SMILES)": "O=C(NCC1CCOCC1)c1n[nH]cc1NC(=O)c1c(F)cccc1F", "target": "PIK3CA H1047Y", "assay": "binding, competition with immobilised ligand", "conditions": "1 µM", "remaining binding": "100%"}
{"Structure (SMILES)": "COc1cnc(Nc2cccc(S(N)(=O)=O)c2)nc1N1CCN(c2ccccc2)CC1", "target": "PIK3CA H1047Y", "assay": "binding, competition with immobilised ligand", "conditions": "1 µM", "remaining binding": "74%"}
{"Structure (SMILES)": "CC(C)(O)c1cncc(-c2nc3ccc(F)cc3n2C2CC2)c1", "target": "PIK3CA M1043I", "assay": "cell-free assay, competition with immobilised ligand", "conditions": "1 µM", "remaining binding": "100%"}
{"Structure (SMILES)": "CC1CCCN1c1nccc(-c2cnn3ncccc23)n1 (stereo not drawn)", "target": "Phosphatidylinositol 4,5-bisphosphate 3-kinase catalytic subunit alpha isoform (PIK3CA, Homo sapiens, UniProt P42336)", "assay": "binding", "conditions": "1 µM", "remaining binding": "100%"}
{"Structure (SMILES)": "O=C(c1ccc(Nc2nccc(-c3cc4ccccc4s3)n2)cc1)N1CCC(N2CCCC2)CC1", "target": "PIK3CA Q546K", "assay": "binding, competition with immobilised ligand", "conditions": "1 µM", "remaining binding": "100%"}
{"Structure (SMILES)": "CN(C)c1ncc(F)c(-c2cnn3ncccc23)n1", "target": "PIK3CA H1047L", "assay": "binding", "conditions": "1 µM", "remaining binding": "100%"}
{"Structure (SMILES)": "CC(=O)C1=C(C)N(c2cccc(C(F)(F)F)c2)C(=O)N[C@@H]1c1ccc(C#N)nc1", "target": "PIK3CA H1047L", "assay": "cell-free assay, competition with immobilised ligand", "conditions": "1 µM", "remaining binding": "69%"}
{"Structure (SMILES)": "N[C@@H]1CCN(c2nccc(-c3cnn4ncccc34)n2)C1", "target": "PIK3CA E542K", "assay": "binding", "conditions": "1 µM", "remaining binding": "80%"}
{"Structure (SMILES)": "Nc1cnc(N2CCc3cc(S(=O)(=O)Nc4c(F)cc(Cl)cc4F)cc(N4CCCC4=O)c32)nc1", "target": "PIK3CA H1047Y", "assay": "cell-free assay, competition with immobilised ligand", "conditions": "1 µM", "remaining binding": "100%"}
{"Structure (SMILES)": "CN1CCN(c2ccc(Nc3nccc(-c4ccccc4)n3)cc2C(F)(F)F)CC1", "target": "PIK3CA E545K", "assay": "binding", "conditions": "10 µM", "remaining binding": "68%"}
